TRPC6 activator = activators of mouse TRPC6 channel | B-score at 10 µM | 310,000 tested, 0.13% active | HEK293-TRPC6 membrane potential dye fluorescence; hits give high values | Q61143;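 active = B-score of the integrated fluorescence ratio above library mean plus 3 SD, and starting fluorescence ratio within library mean plus 5 SD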;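 note: higher score means more depolarization so channel activation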
Target sequence (Q61143 whole entry, looked up): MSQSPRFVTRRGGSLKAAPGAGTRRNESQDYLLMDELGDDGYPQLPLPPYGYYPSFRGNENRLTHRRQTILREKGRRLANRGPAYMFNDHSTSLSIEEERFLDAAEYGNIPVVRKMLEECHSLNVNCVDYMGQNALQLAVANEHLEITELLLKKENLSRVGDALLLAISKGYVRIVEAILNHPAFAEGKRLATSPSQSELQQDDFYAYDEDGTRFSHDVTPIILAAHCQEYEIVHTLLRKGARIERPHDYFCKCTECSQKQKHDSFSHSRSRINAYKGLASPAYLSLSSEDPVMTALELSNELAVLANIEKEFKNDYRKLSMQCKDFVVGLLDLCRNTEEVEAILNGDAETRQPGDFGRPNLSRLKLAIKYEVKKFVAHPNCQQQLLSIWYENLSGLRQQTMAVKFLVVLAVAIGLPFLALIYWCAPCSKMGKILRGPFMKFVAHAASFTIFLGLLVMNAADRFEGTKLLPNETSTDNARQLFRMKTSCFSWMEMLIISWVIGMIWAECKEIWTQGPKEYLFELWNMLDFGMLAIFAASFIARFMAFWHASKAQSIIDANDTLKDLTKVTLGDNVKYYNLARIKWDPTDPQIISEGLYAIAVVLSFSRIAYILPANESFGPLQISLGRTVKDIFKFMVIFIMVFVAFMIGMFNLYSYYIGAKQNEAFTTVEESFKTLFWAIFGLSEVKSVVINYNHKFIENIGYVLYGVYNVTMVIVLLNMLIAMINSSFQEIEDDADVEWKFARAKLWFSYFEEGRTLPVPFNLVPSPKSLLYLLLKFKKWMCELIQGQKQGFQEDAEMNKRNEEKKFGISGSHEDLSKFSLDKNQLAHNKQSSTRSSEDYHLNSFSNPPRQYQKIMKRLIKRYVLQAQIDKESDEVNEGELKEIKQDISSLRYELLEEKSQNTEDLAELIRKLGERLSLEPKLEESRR
TRPC4 inh = blocks the mouse TRPC4 cation channel; 300,000 tested, 0.39% active; B-score at 10 µM; Q9QUQ5; HEK293 TRPC4beta/mu-opioid, DAMGO-evoked Fluo4 calcium flux; hits give low values;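 active = B-score over 3 SD under the library average, no early fluorescence shift, positive overall ratio signal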
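Assay system: Stable TRPC4beta/mu-opioid receptor HEK293 cells | Reagent: DAMGO in two steps, submaximal then maximal | Compound dosing: Single concentration per test compound | Signal: Fluo4 Ca2+ flux fluorescence | Evaluation: Per-well B score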
TRPC4 PAM = allosteric potentiators of mouse TRPC4 channel | B-score at 10 µM | HEK293 TRPC4beta/mu-opioid, DAMGO EC20, Fluo-4 Ca2+ flux; hits give high values | Q9QUQ5 | 310,000 tested, 0.42% active | AID 2227;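 active = B-score of calcium response area above 5 SD of library B-scores, with initial fluorescence ratio within 5 SD of library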;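 note: B-score of integrated fluorescence ratio over time as area under calcium response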
TRPC6 inhibitor = inhibitors of mouse TRPC6 channel; Q61143; HEK293-TRPC6, membrane potential dye, ACh-evoked depolarization; hits give low values; B-score at 10 µM; 310,000 tested, 1.1% active; AID 2553;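 active = B-score under library mean minus 3 SD, initial fluorescence not abnormally high, positive integrated signal ratio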;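 note: B-score derived from integrated fluorescence ratio over the kinetic read; more negative B-score means stronger inhibition of depolarization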
TRPC4 agonist = activators of mouse TRPC4 channel; Q9QUQ5; HEK293 TRPC4beta/mu-opioid, Fluo4 calcium fluorescence; hits give high values; B-score at 10 µM; 310,000 tested, 0.49% active;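 active = B-score above 5 SD of library B-scores, and initial fluorescence ratio not above library mean plus 5 SD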;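 note: positive B-score marks a calcium rise read as TRPC4 activation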
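Material: TRPC4beta and mu-opioid receptor HEK293 stable cells | Incubation: 45 min room-temperature Fluo4 loading, 110 s read | Detection: Kinetic Fluo4 calcium fluorescence | Measure: Integrated baseline-normalised fluorescence ratio, converted to per-well B score | Benchmarks: Low control buffer alone, high control maximal DAMGO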
Active calls of the source: *; i = inactive. Compounds with a hit are over-represented: about 2.3% of the library has one in this group of screens.

SMILES	TRPC6 activator	TRPC4 inh	TRPC4 PAM	TRPC6 inhibitor	TRPC4 agonist
CC(C)=CCN1CCN(Cc2cccc3nonc23)CC1CCO (stereo not given)	i	-5*	i	i	i
CCOC(=O)C1(CC2CCCCO2)CCN(Cc2cn[nH]c2-c2cccc(F)c2)CC1 (stereo not given)	i	i	i	i	76*
Cc1ccc(Oc2ccccc2NC(=O)CSCC(=O)Nc2cc(C)on2)cc1	i	-6*	i	i	i
Cc1nc(N2CCN(c3ccccn3)CC2)c2c(C)c(C(=O)N3CCN(c4ccc(F)cc4)CC3)sc2n1	i	-10*	i	i	i
Cc1cc(S(=O)(=O)NC2CCN(Cc3ccccc3)CC2)c(C)cc1Cl	i	i	20*	i	i
Clc1ccc(COc2ccccc2CNCc2cccnc2)cc1	i	-6*	i	i	i
Cc1ccc(C2N(c3cccc(Cl)c3)C(=O)C3CCCN32)o1 (stereo not given)	i	i	33*	i	i
CC(/C=N/NC(=O)c1nnn(-c2nonc2N)c1CN1CCCCC1)c1ccccc1 (stereo not given)	i	i	i	i	i
CCN(C(=O)c1cnc(NC(C)C)cc1C(F)(F)F)c1ccc(Cl)cc1Cl	i	-6*	i	i	i
CCn1c(CN2CCN(C(c3ccccc3)c3ccccc3)CC2)nc2c1c(=O)n(C)c(=O)n2C	i	i	17*	i	i
CC(=O)NCCn1c(SCc2ccccc2F)nc2ccccc2c1=O	i	i	i	i	i
Cc1ccc(/C=N/NC(=O)C2COc3ccccc3O2)s1 (stereo not given)	i	i	76*	i	i
Cc1cccc(C)c1OCCCCN1CCCCC1	i	i	i	i	i
O=c1[nH]c2ccc(NCc3ccc(OCc4ccccc4Cl)cc3)cc2[nH]1	i	i	i	i	i
N=C1c2ccccc2CN1NC(=O)c1cccc(S(=O)(=O)N2CCOCC2)c1	i	i	i	i	i
COCCn1c(-c2ccc(OC)cc2)cnc1SCC(=O)Nc1cccc2ccccc12	i	i	i	i	i
Cc1ccc2c(c1)C1C=CCC1C(C(=O)NCCCN1CCOCC1)N2 (stereo not given)	i	i	i	i	i
CCOC(=O)CSc1nc2ccccc2c(=O)n1CC1CCCC1	i	-9*	i	i	i
Cc1cc(N2CCN(S(=O)(=O)c3ccc(Cl)c(Cl)c3)CC2)c2ccccc2n1	i	i	i	i	i
COc1cc(CN2CCCC(CO)(Cc3ccccc3C)C2)cc2c1OCO2 (stereo not given)	i	-6*	i	i	i
O=C(NNC(=O)c1ccccc1Br)c1ccc(SCC2CCCO2)c([N+](=O)[O-])c1 (stereo not given)	i	i	i	i	i
CCCCOc1ncnc2c1[nH]c1ccc(C)cc12	i	i	i	i	i
CCc1ccc(NC(=S)NC(=O)CC(C)C)cc1	i	i	i	i	i
COc1ccc(-c2nn(-c3ccccc3C)cc2CNCCc2cnc[nH]2)cc1F	i	i	i	i	i
COCCN(C(=O)CC1C(=O)NCCN1Cc1ccc(-c2ccccc2)cc1)C(C)C (stereo not given)	i	i	i	i	i
SMILES	TRPC6 activator	TRPC4 inh	TRPC4 PAM	TRPC6 inhibitor	TRPC4 agonist
Cc1c(C=Nc2ccc(S(=O)(=O)N(C)C)cc2)c(O)[nH]c(=O)c1C#N	i	i	i	i	i
O=C(Oc1ccccc1)N1CCN(C(=O)c2ccco2)CC1	i	i	i	i	i
O=C(COC(=O)COc1cccc(Br)c1)Nc1c(Cl)cccc1Cl	i	i	i	i	i
COC(=O)[C@]1(Cc2ccccc2)N[C@H](c2ccc(-c3ccc(F)cc3)cc2)[C@@H]2C(=O)N(C)C(=O)[C@@H]21	i	i	i	i	i
CC(C)(C)OC(=O)N[C@@H](Cc1ccccc1)[C@H](O)c1ccco1	i	i	i	i	i
N=c1c(C(=O)NCCc2ccccc2)cc2c(=O)n3ccccc3nc2n1CC1CCCO1 (stereo not given)	i	i	i	-5.1*	i
O=C(NC1CCCN(Cc2ccc(Cl)cc2)C1)c1ccoc1 (stereo not given)	i	i	i	i	43*
Cn1c(=O)c2c(nc(SCCN3CCOCC3)n2Cc2ccc(F)cc2)n(C)c1=O	i	i	i	i	i
CC(=O)N1CCN(c2ccccc2NC(=O)c2ccc3ccccc3c2)CC1	i	-5*	i	i	i
COc1cc(C(=O)NCC(=O)N2CCN(S(=O)(=O)c3cc(C)ccc3C)CC2)cc(OC)c1OC	i	i	i	i	i
CCN1CCN(CCCOc2ccc(Cl)cc2Br)CC1	i	i	i	i	i
Cc1ccc2[nH]c3c(N4CCc5ccccc5C4)ncnc3c2c1	i	i	i	i	76*
O=C(Nc1cccc(Cl)c1)NC1CCN(C2CCCCC2)C1 (stereo not given)	i	i	i	i	46*
CN(C)c1ccc(NC(=O)C2C3C=CC(C3)C2C(=O)O)cc1 (stereo not given)	i	i	21*	i	i
O=C(CCN1CCN(CCO)CC1)Nc1ccc(OCc2ccccc2)cc1	i	i	i	i	i
c1ccc2c(NCC3CCCO3)nc(N3CCCCC3)nc2c1 (stereo not given)	i	i	i	i	i
O=C(O)C1CCCCC1C(=O)NCCc1ccc(F)cc1 (stereo not given)	i	i	10*	i	i
CSc1ccc2nnc(-c3cccc(F)c3)n2n1	i	i	21*	i	i
Cc1ccc(CN2C3=NCCN3c3ccccc32)cc1	i	-6*	i	i	i
Clc1ccc(SCCCCn2ccnc2)cc1	i	i	i	i	75*
